Screening data as filed in PubChem BioAssay.
M4 antag – human M4 muscarinic receptor antagonists, primary screen, CHO cells, Fluo-8 calcium fluorescence; 360,000 tested, 0.73% active; AID 624125, 2012; CHO-hM4 cells, ACh EC80; inhibition, % at 3 µM; Muscarinic acetylcholine receptor M4 (Homo sapiens), P08173;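 active = inhibition above its plate's cutoff, the mean inhibition of sample wells plus 3 SD, cut at about 27% in these data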;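 also: 0% = acetylcholine EC80 with DMSO and 100% = DMSO without agonist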
TAAR1 antagonist – human TAAR1 antagonists, primary screen, Fluo-8 calcium fluorescence, CHO RD-HGA16 cells; Trace amine-associated receptor 1 (Homo sapiens), Q96RJ0; antagonist; inhibition, % at 3 µM; 360,000 tested, 1.5% active;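 active = inhibition above a per-plate cutoff, the mean inhibition of test compounds on that plate plus 3 SD, cut at about 49% in these data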;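 also: 0% = DMSO plus EC80 beta-PEA response and 100% = DMSO alone without agonist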
Target sequence (Q96RJ0 whole entry, looked up): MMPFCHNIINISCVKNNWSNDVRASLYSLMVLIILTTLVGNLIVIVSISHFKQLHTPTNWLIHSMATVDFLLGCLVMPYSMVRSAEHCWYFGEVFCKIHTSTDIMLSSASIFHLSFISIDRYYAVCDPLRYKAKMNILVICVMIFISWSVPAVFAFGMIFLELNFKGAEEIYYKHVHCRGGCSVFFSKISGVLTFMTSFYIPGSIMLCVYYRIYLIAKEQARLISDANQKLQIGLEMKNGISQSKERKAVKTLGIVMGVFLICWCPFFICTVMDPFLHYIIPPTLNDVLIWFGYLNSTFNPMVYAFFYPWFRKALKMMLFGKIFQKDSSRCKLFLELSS
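Test system: hTAAR1-expressing CHO RD-HGA16 cells, Gα16-coupled; Probe or stimulus: EC80 β-phenethylamine stimulus; Compound dosing: single nominal final test compound concentration of 3 µM; Timing: 140 s kinetic read after compound, 140 s after agonist; Signal: Fluo-8 calcium-sensitive fluorescence; Measure: % inhibition of agonist calcium response; Controls: DMSO and EC80 PEA controls.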
CHRM4 agonist – human M4 muscarinic receptor agonists, primary screen, CHO-K1 cells, Fluo-8 calcium fluorescence | CHO-K1 hM4/Gqi5; vehicle 0%, full acetylcholine response 100% | activation, % at 3 µM | 360,000 tested, 0.14% active | Muscarinic acetylcholine receptor M4 (Homo sapiens), P08173;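 active = activation above the run mean over all test wells plus 3 SD, cut at about 32% in these data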;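 also: peak over basal fluorescence ratio per well then scaled between controls; 0% = DMSO wells and 100% = acetylcholine at EC100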
TAAR1 agonist – human TAAR1 agonists, primary screen, Fluo-8 calcium fluorescence, CHO RD-HGA16 cells; 360,000 tested, 0.99% active; activation, % at 3 µM; Trace amine-associated receptor 1 (Homo sapiens), Q96RJ0; vehicle wells 0%, saturating PEA agonist 100%; AID 624467, 2012;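 active = activation above the mean activation of all test compounds in the run plus 3 SD, cut at about 38% in these data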
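Test system: RD-HGA16 (CHO) cells co-expressing Gα16 and hTAAR1; dosing: one-point dosing at 3 µM (nominal); timing: 17-24 h seeding, 75 min 37 °C dye, 30 min RT; signal: kinetic Fluo-8 calcium fluorescence; read-out basis: % activation relative to PEA EC100 response; controls: DMSO and PEA EC100; replicates: n 1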
CHRM4 PAM – human M4 muscarinic receptor positive allosteric modulators, primary screen, CHO-K1 cells, Fluo-8 calcium fluorescence. Muscarinic acetylcholine receptor M4 (Homo sapiens), P08173. CHO-K1 hM4/Gqi5, ACh EC20; 0% = ACh EC20, 100% = maximal ACh. activation, % at 3 µM. 360,000 tested, 0.4% active;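 active = activation above its plate's cutoff, the mean activation of sample wells plus 3 SD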
Active calls of the source: *. An excerpt weighted towards active compounds, which were near 3% of everything screened.

For CCN(CC(=O)NCc1cccs1)C(=O)c1ccc(S(=O)(=O)N(C)c2ccccc2)cc1 the results were M4 antag 1, TAAR1 antagonist 16, CHRM4 agonist 8, TAAR1 agonist 4 and CHRM4 PAM -6.
For Cc1ccccc1NC(=O)CSc1nnnn1C the results were M4 antag -4, TAAR1 antagonist -9, CHRM4 agonist 0, TAAR1 agonist 9 and CHRM4 PAM 5.
Screening COCCN1C(=O)COc2ccccc2C1C(=O)NC1CCCC1 (configuration not stated) returned M4 antag -10, TAAR1 antagonist -29, CHRM4 agonist 0, TAAR1 agonist 4 and CHRM4 PAM 16.
`c1ccc2c(c1)ccc1ncccc12` gave M4 antag 5, TAAR1 antagonist -13, CHRM4 agonist 2, TAAR1 agonist 1 and CHRM4 PAM 21*.
Screening COC(=O)c1cc(CNC(=O)c2ccccc2OCc2c(C)noc2C)ccc1OC returned M4 antag 1, TAAR1 antagonist -2, CHRM4 agonist 5, TAAR1 agonist 2 and CHRM4 PAM 18*.
CCCCC(=O)Nc1nnn(CCC)n1 was read as M4 antag -4, TAAR1 antagonist 6, CHRM4 agonist 0, TAAR1 agonist -1 and CHRM4 PAM 18.
Screening Cc1cc(C)nc(-n2nc(C)cc2NC(=O)CN2CCc3ccccc3C2)n1 returned M4 antag -3, TAAR1 antagonist 0, CHRM4 agonist 7, TAAR1 agonist 43* and CHRM4 PAM -2.
`Cc1sc2ncn(CC(=O)N3CCCC(C)C3)c(=O)c2c1S(=O)(=O)N1CCCCC1` (configuration not stated) gave M4 antag 0, TAAR1 antagonist 4, CHRM4 agonist 1, TAAR1 agonist 1 and CHRM4 PAM -1.
For COc1ccc(C[C@@H]2OC3(C=CC(=O)C=C3)O[C@H]2Cc2ccc(OC)cc2)cc1 the results were M4 antag 76*, CHRM4 agonist 4 and CHRM4 PAM -9.
CC(=O)c1ccc(S(=O)(=O)Nc2ccc(C(=O)NCC(c3cccs3)N3CCOCC3)cc2)cc1 (configuration not stated) was read as M4 antag -24, TAAR1 antagonist 15, CHRM4 agonist 2, TAAR1 agonist 1 and CHRM4 PAM 9.
`CCOc1ccccc1N(C(=O)c1snc(C(N)=O)c1N)C(C(=O)NCc1ccccc1)c1ccc(O)cc1` (configuration not stated) gave M4 antag 5, TAAR1 antagonist 6, CHRM4 agonist 0, TAAR1 agonist 8 and CHRM4 PAM -1.
O=[N+]([O-])c1cc([N+](=O)[O-])c(Oc2cccc3ccccc23)cc1NN1CCCCC1 was read as M4 antag -3, TAAR1 antagonist -7, CHRM4 agonist 2, TAAR1 agonist 6 and CHRM4 PAM 30*.
Screening COc1cccc(NC(=O)Nc2nc(-c3ccc(OC)c(OC)c3)cs2)c1 returned M4 antag 18, TAAR1 antagonist 82*, CHRM4 agonist 27, TAAR1 agonist 28 and CHRM4 PAM -18.
`CCc1ccc(N/C(=N/c2nc(C)cc(C)n2)NC(C)=O)cc1` gave M4 antag 10, TAAR1 antagonist -11, CHRM4 agonist 20, TAAR1 agonist -4 and CHRM4 PAM -15.
For CC(C)(C#CC(O)(c1ccccc1)c1ccccc1)N1CCCC1 the results were M4 antag 79*, TAAR1 antagonist 9, CHRM4 agonist 0, TAAR1 agonist 10 and CHRM4 PAM -26.
NCCCC(=O)N1c2ccccc2Sc2ccccc21 was read as M4 antag 42*, TAAR1 antagonist -11, CHRM4 agonist 1, TAAR1 agonist 6 and CHRM4 PAM -14.
For COc1cc(C(=O)Nc2ccc(NC(C)=O)cc2)ccc1OCc1ccccc1 the results were M4 antag -4, TAAR1 antagonist 10, CHRM4 agonist 0, TAAR1 agonist 2 and CHRM4 PAM 1.
